Assay results taken from ChEMBL document CHEMBL2384907, “Identification of substituted pyrimido[5,4-b]indoles as selective Toll-like receptor 4 ligands” (J Med Chem, 2013).

Assays:
Type in all cases: cell-based
[1] = Cytotoxicity against mouse BMDC cells up to 10 uM after overnight incubation by MTT assay
Procedure, shortened: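 BMDC (10^5/well) incubated 18 h with graded concentrations alongside 0.5% DMSO vehicle and MPLA 1 μg/mL; cells lysed after overnight MTT incubation, absorbance 570 nm minus 650 nm reference. Triplicates, mean ± SEM, two independent experiments.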

[2] = biological target: Toll-like receptor 4 (Homo sapiens) (UniProt O00206); test: Activation of TLR4 in human PBMC cells assessed as AUC of IL8 release at 10 uM after 18 hrs by ELISA relative to N-cyclohexyl-2-(4-oxo-3-phenyl-4,5-dihydro-3H-pyrimido[5,4-b]indol-2-ylthio)acetamide
Chain of Toll-like receptor 4 (Homo sapiens) (O00206 whole entry): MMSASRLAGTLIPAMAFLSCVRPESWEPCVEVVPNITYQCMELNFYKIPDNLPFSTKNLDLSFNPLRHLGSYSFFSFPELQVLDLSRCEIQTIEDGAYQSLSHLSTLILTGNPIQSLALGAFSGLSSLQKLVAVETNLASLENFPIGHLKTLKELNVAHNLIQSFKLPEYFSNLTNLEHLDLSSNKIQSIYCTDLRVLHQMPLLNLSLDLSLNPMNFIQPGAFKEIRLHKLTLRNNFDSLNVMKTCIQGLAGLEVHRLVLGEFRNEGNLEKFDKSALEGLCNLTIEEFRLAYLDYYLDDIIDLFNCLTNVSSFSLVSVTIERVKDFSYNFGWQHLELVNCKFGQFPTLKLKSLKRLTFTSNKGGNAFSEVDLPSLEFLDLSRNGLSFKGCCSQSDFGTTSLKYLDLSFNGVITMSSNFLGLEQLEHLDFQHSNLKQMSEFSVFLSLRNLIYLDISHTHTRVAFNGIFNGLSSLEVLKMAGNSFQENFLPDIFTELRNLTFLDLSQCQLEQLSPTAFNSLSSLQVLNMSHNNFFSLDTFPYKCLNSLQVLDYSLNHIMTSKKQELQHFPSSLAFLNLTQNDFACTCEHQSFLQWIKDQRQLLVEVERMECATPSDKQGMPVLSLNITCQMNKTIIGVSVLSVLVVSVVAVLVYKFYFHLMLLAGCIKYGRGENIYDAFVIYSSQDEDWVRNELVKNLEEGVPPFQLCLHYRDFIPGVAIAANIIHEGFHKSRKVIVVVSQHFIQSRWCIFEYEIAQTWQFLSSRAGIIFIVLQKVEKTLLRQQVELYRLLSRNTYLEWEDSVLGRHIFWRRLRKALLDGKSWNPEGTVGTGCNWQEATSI
Procedure, shortened: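 Human PBMC from buffy coats, 1 × 10^6/mL in complete RPMI, 18 h at 37 °C, 5% CO2 with compound at 10 μM; IL-8 in supernatant by ELISA, normalized to reference hit set at 100. LPS 10 ng/mL positive control.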

[3] = biological target: T1, Toll-like receptor 4 (Mus musculus) (UniProt Q9QUK6); test: Activation of mouse TLR4 transfected in HEK293 cells after 18 hrs by SEAP assay relative to N-cyclohexyl-2-(4-oxo-3-phenyl-4,5-dihydro-3H-pyrimido[5,4-b]indol-2-ylthio)acetamide
T1 sequence (whole entry): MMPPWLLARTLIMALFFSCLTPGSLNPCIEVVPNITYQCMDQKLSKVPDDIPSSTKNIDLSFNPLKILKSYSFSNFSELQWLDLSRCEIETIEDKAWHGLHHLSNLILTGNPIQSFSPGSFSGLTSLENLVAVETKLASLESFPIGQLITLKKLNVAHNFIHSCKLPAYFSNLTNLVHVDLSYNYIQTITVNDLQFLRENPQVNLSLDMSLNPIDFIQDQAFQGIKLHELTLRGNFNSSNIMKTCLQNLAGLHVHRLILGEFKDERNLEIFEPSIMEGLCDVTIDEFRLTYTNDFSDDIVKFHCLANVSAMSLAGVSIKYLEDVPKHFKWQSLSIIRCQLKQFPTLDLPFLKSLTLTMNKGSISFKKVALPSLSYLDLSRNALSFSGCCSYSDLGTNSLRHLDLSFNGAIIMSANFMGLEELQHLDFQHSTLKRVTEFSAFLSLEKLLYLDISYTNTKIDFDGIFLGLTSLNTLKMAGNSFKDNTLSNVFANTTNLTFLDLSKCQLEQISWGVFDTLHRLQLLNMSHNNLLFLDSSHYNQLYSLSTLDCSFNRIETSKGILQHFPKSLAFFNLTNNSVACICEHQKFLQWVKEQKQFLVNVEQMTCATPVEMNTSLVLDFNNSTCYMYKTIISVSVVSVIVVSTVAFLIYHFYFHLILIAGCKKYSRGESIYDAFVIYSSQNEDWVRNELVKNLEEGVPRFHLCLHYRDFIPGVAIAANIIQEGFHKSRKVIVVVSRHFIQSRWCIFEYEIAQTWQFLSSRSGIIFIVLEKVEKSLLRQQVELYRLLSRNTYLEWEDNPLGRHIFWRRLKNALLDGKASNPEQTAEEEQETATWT
Procedure, shortened: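 Mouse TLR4 HEK-Blue cells (2.5 × 10^4/well) given titrated doses 312 nM–10 μM for 18 h, 0.5% DMSO vehicle; SEAP at 630 nm. Percent-activity curves, AUC by trapezoid method, normalized to reference hit set at 100. LPS 10 ng/mL control.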

[4] = biological target: Toll-like receptor 4 (Homo sapiens) (UniProt O00206); test: Activation of human TLR4 transfected in HEK293 cells after 18 hrs by SEAP assay relative to N-cyclohexyl-2-(4-oxo-3-phenyl-4,5-dihydro-3H-pyrimido[5,4-b]indol-2-ylthio)acetamide; set-up: concentration or dose not given beside the values
Procedure, shortened: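 Human TLR4 HEK-Blue cells (2.5 × 10^4/well) given compound at 10 μM for 18 h, 0.5% DMSO vehicle; SEAP in supernatant read at 630 nm, normalized to reference hit set at 100. LPS 10 ng/mL positive control.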

[5] = biological target: T1, Toll-like receptor 4 (Mus musculus); test: Activation of TLR4 in C57BL/6 mouse BMDC cells assessed as AUC of IP10 release at 5 uM after 18 hrs by ELISA relative to N-cyclohexyl-2-(4-oxo-3-phenyl-4,5-dihydro-3H-pyrimido[5,4-b]indol-2-ylthio)acetamide
[6] = biological target: T1, Toll-like receptor 4 (Mus musculus); test: Activation of TLR4 in C57BL/6 mouse BMDC cells assessed as AUC of IL6 release after 18 hrs by ELISA relative to N-cyclohexyl-2-(4-oxo-3-phenyl-4,5-dihydro-3H-pyrimido[5,4-b]indol-2-ylthio)acetamide
Procedure, shortened: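 C57BL/6 bone marrow DC, 10^5 cells/well in RPMI-10% FCS, 18 h at 37 °C with titrated doses 312 nM–10 μM; supernatant IL-6 by ELISA. Each curve converted to percent activity (background subtracted, plate-adjusted), AUC by trapezoid method, normalized to reference hit set at 100 per experiment. LPS 10 ng/mL positive control; 0.5% DMSO vehicle.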

Row | Activity [2] | Activity [3] | Activity [4] | Activity [5] | Activity [6] | Structure (SMILES) | Activity [1]
1 | 79% | 100% | 92% | 99% | 101% | Cn1c2ccccc2c2nc(SCC(=O)NC3CCCCC3)n(-c3ccccc3)c(=O)c21 | Non-toxic
2 | 30% | 55% | 19% | 64% | 98% | N#CCn1c2ccccc2c2nc(SCC(=O)NC3CCCCC3)n(-c3ccccc3)c(=O)c21 | Non-toxic
3 | 29% | 31% | 32% | 61% | 49% | CCCCNC(=O)CSc1nc2c([nH]c3ccccc32)c(=O)n1-c1ccccc1 | 
4 | < 1% | 8% | 11% | 26% | < 10% | CCC(CC)NC(=O)CSc1nc2c([nH]c3ccccc32)c(=O)n1-c1ccccc1 | 
5 | 95% | 126% | 72% | 85% | 99% | CC(C)(C)CCNC(=O)CSc1nc2c([nH]c3ccccc32)c(=O)n1-c1ccccc1 | 
6 |  |  |  |  |  | CCCn1c2ccccc2c2nc(SCC(=O)NC3CCCCC3)n(-c3ccccc3)c(=O)c21 | Non-toxic
7 | 7% | < 1% | < 1% | < 1% | 3% | O=C(CSc1nc2c([nH]c3ccccc32)c(=O)n1-c1ccccc1)Nc1ccc2cn[nH]c2c1 | 
8 | 13% | 11% | 39% | 45% | 14% | O=C(CSc1nc2c([nH]c3ccccc32)c(=O)n1-c1ccccc1)Nc1cccc(F)c1 | 
9 | 5% | 41% | 51% | 72% | 48% | O=C(CSc1nc2c([nH]c3ccccc32)c(=O)n1-c1ccc(F)cc1)NC1CCCCC1 | 
10 | 4% | < 1% | 8% | < 1% | < 1% | CCNC(=O)CSc1nc2c([nH]c3ccccc32)c(=O)n1-c1ccccc1 | 
11 | 23% | 29% | 17% | 45% | 30% | CCC(C)CCNC(=O)CSc1nc2c([nH]c3ccccc32)c(=O)n1-c1ccccc1 (stereo not drawn) | 
12 | 1% | 6% | 11% | < 1% | 5% | CCCCCn1c2ccccc2c2nc(SCC(=O)NC3CCCCC3)n(-c3ccccc3)c(=O)c21 | 
13 | 11% | 24% | 21% | 53% | 44% | CC(C)CNC(=O)CSc1nc2c([nH]c3ccccc32)c(=O)n1-c1ccccc1 | 
14 | 17% | < 1% | < 1% | < 1% | < 1% | O=C(CSc1nc2c([nH]c3ccccc32)c(=O)n1-c1ccccc1)NC1CCNCC1 | 
15 | 15% | 21% | 31% | 44% | 11% | O=C(CSc1nc2c([nH]c3ccccc32)c(=O)n1-c1ccccc1)Nc1ccccc1 | 
16 | 8% | 21% | 13% | 54% | < 23% | O=C(CSc1nc2c3ccccc3nc-2c(O)n1-c1ccccc1)NCC1CCCO1 (stereo not drawn) | 
17 | 53% | 56% | 38% | 62% | 61% | CC(C)CCNC(=O)CSc1nc2c([nH]c3ccccc32)c(=O)n1-c1ccccc1 | 
18 | 5% | 2% | 12% | < 1% | 1% | O=C(CSc1nc2c([nH]c3ccccc32)c(=O)n1-c1ccccc1)Nc1nccs1 | 
19 | 124% | 9% | 19% | 19% | 4% | COC(=O)CCCn1c2ccccc2c2nc(SCC(=O)NC3CCCCC3)n(-c3ccccc3)c(=O)c21 | 
20 | 14% | 19% | 33% | 47% | 47% | O=C(CSc1nc2c([nH]c3ccccc32)c(=O)n1C1CCCCC1)NC1CCCC1 | 
21 | 15% | 5% | 27% | 26% | 18% | O=C(CSc1nc2c([nH]c3ccccc32)c(=O)n1-c1ccccc1)NCc1ccco1 | 
22 | 5% | < 1% | 6% | < 1% | < 1% | CC(C)(C)NC(=O)CSc1nc2c([nH]c3ccccc32)c(=O)n1-c1ccccc1 | 
23 | 19% | 18% | 32% | 66% | 35% | O=C(CSc1nc2c([nH]c3ccccc32)c(=O)n1-c1ccccc1)NC1CCC1 | 
